Measurements as given in ChEMBL document CHEMBL1255526, “Fused tricyclic pyrrolizinones that exhibit pseudo-irreversible blockade of the NK1 receptor” (Bioorg Med Chem Lett, 2010).

Experiments:
[1] = tested on: Meriones unguiculatus; test: Inhibition of GR-73632-induced foot tapping in Mongolian gerbil at 3 mg/kg after 24 hrs; format: functional
How it was run: (§1)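 Gerbils given antagonist at the dose and pretreatment time shown (1 mg/kg at 1 h, 3 mg/kg at 24 h); foot tapping then induced with the NK1 agonist GR73632. Read-out is % inhibition of tapping; ED50 or ID50 from dose–response.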

[2] = biological target: T1, Substance-P receptor (Homo sapiens, UniProt P25103); test: Displacement of [125I]substance P from human NK1 receptor expressed in CHO cells; format: cell-based
T1 sequence (P25103 whole entry): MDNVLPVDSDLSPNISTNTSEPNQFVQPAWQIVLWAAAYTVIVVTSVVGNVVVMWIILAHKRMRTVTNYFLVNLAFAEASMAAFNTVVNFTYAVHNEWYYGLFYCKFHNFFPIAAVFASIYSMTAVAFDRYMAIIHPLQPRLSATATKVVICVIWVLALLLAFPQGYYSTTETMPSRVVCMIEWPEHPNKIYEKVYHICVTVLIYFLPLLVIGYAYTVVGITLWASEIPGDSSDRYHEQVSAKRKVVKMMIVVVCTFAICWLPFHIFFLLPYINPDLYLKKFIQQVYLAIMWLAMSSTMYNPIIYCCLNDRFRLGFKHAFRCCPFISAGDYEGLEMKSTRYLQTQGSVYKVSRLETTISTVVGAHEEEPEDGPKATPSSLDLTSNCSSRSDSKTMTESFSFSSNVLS
How it was run: (§2)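 Radioligand binding: [125I]substance P displaced from human NK1 receptor expressed in CHO cells; IC50 determined. Also run with 50% serum added (human, dog, rhesus, rat or gerbil) to measure the serum shift.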

[3] = biological target: T2, Nuclear receptor subfamily 1 group I member 2 (Homo sapiens, UniProt O75469); test: Inhibition of human PXR induction
T2 sequence (O75469 whole entry): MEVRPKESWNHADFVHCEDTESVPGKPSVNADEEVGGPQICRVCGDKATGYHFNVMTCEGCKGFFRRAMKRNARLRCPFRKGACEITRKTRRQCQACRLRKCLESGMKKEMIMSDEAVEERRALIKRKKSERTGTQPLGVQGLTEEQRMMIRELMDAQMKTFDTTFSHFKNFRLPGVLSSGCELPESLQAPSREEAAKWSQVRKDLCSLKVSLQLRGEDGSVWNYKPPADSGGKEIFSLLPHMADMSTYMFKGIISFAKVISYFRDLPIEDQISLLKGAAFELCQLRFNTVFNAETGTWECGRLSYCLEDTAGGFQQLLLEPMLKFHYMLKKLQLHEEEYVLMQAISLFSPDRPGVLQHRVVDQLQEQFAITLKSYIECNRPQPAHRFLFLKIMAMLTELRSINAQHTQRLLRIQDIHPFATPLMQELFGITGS

[4] = Binding affinity to calcium channel
How it was run: (§3)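 Ion channel binding assay; IC50 values calculated for sodium channel and for calcium channel (Dlz site).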

[5] = species on record: Meriones unguiculatus; test: Inhibition of GR-73632-induced foot tapping in Mongolian gerbil after 24 hrs; format: functional; conditions: read-out: ED50; how it was run: as §1
[6] = biological target: T1, Substance-P receptor; test: Antagonist activity at human recombinant NK1 receptor expressed in CHO cells assessed as remaining substance P level at 100 nM after 30 mins by [H3]-inositol phosphate release assay; format: functional, cell-based
How it was run: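 CHO cells with recombinant human NK1 receptor, 2.5 × 10⁴ per well, plated overnight, then prelabelled overnight at 37 °C with [3H]-myo-inositol (10–25 Ci/mmol) in inositol-free medium with 0.02% BSA. LiCl 10 mM in HEPES-buffered inositol-free DMEM, 15 min. Antagonist at 100 nM or DMSO for 30 min, then substance P for 30 min. Stopped with formic acid. [3H]-inositol phosphate captured on yttrium silicate SPA beads, 2 h. Reported as % substance P response remaining.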

[7] = Binding affinity to potassium channel IKr
[8] = biological target: T3, PXR (nuclear receptor subfamily 1 group I member 2) (Homo sapiens, UniProt O75469); test: Inhibition of human PXR induction at 10 uM
T3 sequence (O75469 whole entry): T2 sequence (O75469 whole entry)
How it was run: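 Human PXR induction measured at 10 µM compound, expressed as % of maximal induction.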

[9] = biological target: T1, Substance-P receptor; test: Displacement of [125I]substance P from human NK1 receptor expressed in CHO cells in presence of 50% human serum; format: cell-based; how it was run: as §2
[10] = Binding affinity to sodium channel; how it was run: as §3
[11] = tested on: Meriones unguiculatus; test: Inhibition of GR-73632-induced foot tapping in Mongolian gerbil at 1 mg/kg after 1 hr; format: functional; how it was run: as §1

| Structure (SMILES) | inhibition in vivo at 3 mg/kg [1] [%] | IC50 [2] [nM] | IC50 [3] [nM] | IC50 [4] [nM] | ED50 [5] [mg/kg] | Activity [6] [%] | IC50 [7] [nM] | Emax at 10 µM [8] [%] | IC50 [9] [nM] | IC50 [10] [nM] | inhibition in vivo at 1 mg/kg [11] [%] |
| --- | --- | --- | --- | --- | --- | --- | --- | --- | --- | --- | --- |
| C[C@@H](O[C@H]1CN2C(=O)[C@H]3C[C@H](N)C[C@H]3[C@H]2[C@@H]1c1ccc(F)cc1)c1cc(C(F)(F)F)cc(C(F)(F)F)c1 | 100 | 0.11 | > 25000 | 590 | 1.33 | 10 | 1730 | 0 | 1 | 520 |  |
| C[C@@H](O[C@H]1CN2C(=O)C3CNCC3[C@H]2[C@@H]1c1ccc(F)cc1)c1cc(C(F)(F)F)cc(C(F)(F)F)c1 (single isomer, unassigned) |  |  |  |  |  | 46 |  |  |  |  |  |
| C[C@@H](O[C@H]1CN2C(=O)C3CN(C4=CC(=O)CC4)CC3[C@H]2[C@@H]1c1ccc(F)cc1)c1cc(C(F)(F)F)cc(C(F)(F)F)c1 (stereo in doubt; 18b) [FIRST ELUDED ISOMER] |  | 0.09 |  | 4810 |  |  | 730 |  | 1 |  | 92 |
| C[C@@H](O[C@H]1CN2C(=O)C3CN(C4=CC(=O)CC4)CC3[C@H]2[C@@H]1c1ccc(F)cc1)c1cc(C(F)(F)F)cc(C(F)(F)F)c1 (stereo in doubt; 18b) |  |  |  |  |  | 7 |  |  |  |  |  |
| CC[C@]1(O)C[C@H]2[C@H]3[C@H](c4ccc(F)cc4)[C@@H](O[C@H](C)c4cc(C(F)(F)F)cc(C(F)(F)F)c4)CN3C(=O)[C@H]2C1 | 100 | 0.16 | 3300 | 8420 | 0.06 | 4 | 1770 | 51 | 1.7 |  |  |
| C[C@@H](O[C@H]1CN2C(=O)C3CNCC3[C@H]2[C@@H]1c1ccc(F)cc1)c1cc(C(F)(F)F)cc(C(F)(F)F)c1 (single isomer, unassigned) [FIRST ELUDED ISOMER] |  | 1.5 |  |  |  |  |  |  | 15 |  |  |
| C[C@@H](O[C@H]1CN2C(=O)C3CN(C4=CC(=O)CC4)CC3[C@H]2[C@@H]1c1ccc(F)cc1)c1cc(C(F)(F)F)cc(C(F)(F)F)c1 (single isomer, unassigned) [FIRST ELUDED ISOMER] | 32 | 0.17 |  | 8810 |  |  | 1430 |  | 1.9 |  |  |
| C[C@@H](O[C@H]1CN2C(=O)[C@@H]3C[C@H](NCc4ccccc4)C[C@@H]3[C@H]2[C@@H]1c1ccc(F)cc1)c1cc(C(F)(F)F)cc(C(F)(F)F)c1 |  | 1.2 |  |  |  | 94 |  |  | 13 |  |  |
| C[C@@H](O[C@H]1CN2C(=O)[C@@H]3C[C@@H](NCc4ccccc4)C[C@@H]3[C@H]2[C@@H]1c1ccc(F)cc1)c1cc(C(F)(F)F)cc(C(F)(F)F)c1 | 6 | 0.14 |  |  |  | 58 |  |  | 2.3 |  | 81 |
| C[C@@H](O[C@H]1CN2C(=O)C3CNCC3[C@H]2[C@@H]1c1ccc(F)cc1)c1cc(C(F)(F)F)cc(C(F)(F)F)c1 (stereo in doubt; 6b) |  |  |  |  |  | 60 |  |  |  |  |  |
| C[C@@H](O[C@H]1CN2C(=O)[C@H]3C[C@@H](O)C[C@H]3[C@H]2[C@@H]1c1ccc(F)cc1)c1cc(C(F)(F)F)cc(C(F)(F)F)c1 | 100 | 0.06 | 4500 |  |  | 3 |  | 65 | 0.77 |  | 100 |
| C[C@@H](O[C@H]1CN2C(=O)CC[C@H]2[C@@H]1c1ccc(F)cc1)c1cc(C(F)(F)F)cc(C(F)(F)F)c1 | 100 |  | 4800 | 1580 | 0.2 | 88 | 5700 | 50 |  | 1750 |  |
| C[C@@H](O[C@H]1CN2C(=O)[C@H]3C[C@H](O)C[C@H]3[C@H]2[C@@H]1c1ccc(F)cc1)c1cc(C(F)(F)F)cc(C(F)(F)F)c1 |  | 0.08 |  |  |  | 35 |  |  | 1.7 |  |  |
| C[C@@H](O[C@H]1CN2C(=O)C3CNCC3[C@H]2[C@@H]1c1ccc(F)cc1)c1cc(C(F)(F)F)cc(C(F)(F)F)c1 (stereo in doubt; 6b) [FIRST ELUDED ISOMER] | 12 | 0.31 |  | 310 |  |  | 2710 |  | 3.2 |  |  |
| C[C@@H](O[C@H]1CN2C(=O)[C@H]3C[C@@H](N)C[C@H]3[C@H]2[C@@H]1c1ccc(F)cc1)c1cc(C(F)(F)F)cc(C(F)(F)F)c1 | 91 | 0.09 | > 25000 | 1230 |  | 6 | 990 | 0 | 1 | 710 |  |
| C[C@@H](O[C@H]1CN2C(=O)C3CN(C4=CC(=O)CC4)CC3[C@H]2[C@@H]1c1ccc(F)cc1)c1cc(C(F)(F)F)cc(C(F)(F)F)c1 (single isomer, unassigned) |  |  |  |  |  | 11 |  |  |  |  |  |
| C[C@@H](O[C@H]1CN2C(=O)CC(N)[C@H]2[C@@H]1c1ccc(F)cc1)c1cc(C(F)(F)F)cc(C(F)(F)F)c1 (stereo partly specified) | 100 |  | > 25000 | 1880 | 0.92 | 75 | 9500 | 1 |  | 7720 |  |
| C[C@@H](O[C@H]1CN2C(=O)[C@H]3C[C@H](NCc4ccccc4)C[C@H]3[C@H]2[C@@H]1c1ccc(F)cc1)c1cc(C(F)(F)F)cc(C(F)(F)F)c1 | 94 | 0.14 | > 25000 | 210 |  | 4 | 300 | 0 | 1.3 | 210 |  |
| C[C@@H](O[C@H]1CN2C(=O)[C@H]3C[C@](C)(O)C[C@H]3[C@H]2[C@@H]1c1ccc(F)cc1)c1cc(C(F)(F)F)cc(C(F)(F)F)c1 |  | 0.066 |  |  |  | 24 |  |  | 1.2 |  |  |
| C[C@@H](O[C@H]1CN2C(=O)[C@@H]3C[C@H](N)C[C@@H]3[C@H]2[C@@H]1c1ccc(F)cc1)c1cc(C(F)(F)F)cc(C(F)(F)F)c1 |  | 1.5 |  |  |  | 93 |  |  | 47 |  |  |
| C[C@@H](O[C@H]1CN2C(=O)[C@H]3C[C@@H](NCc4ccccc4)C[C@H]3[C@H]2[C@@H]1c1ccc(F)cc1)c1cc(C(F)(F)F)cc(C(F)(F)F)c1 | 100 | 0.17 | > 25000 | 140 | 0.47 | 2 | 280 | 0 | 1.8 |  |  |
| C[C@@H](O[C@H]1CN2C(=O)C(N)C[C@H]2[C@@H]1c1ccc(F)cc1)c1cc(C(F)(F)F)cc(C(F)(F)F)c1 (stereo partly specified) | 100 |  | > 25000 | 210 | 0.61 | 59 | 6500 | 7 |  | 240 |  |
| CC(O[C@H]1CN2C(=O)[C@@H]3CC(N)C[C@@H]3[C@H]2[C@@H]1c1ccc(F)cc1)c1cc(C(F)(F)F)cc(C(F)(F)F)c1 (single isomer, unassigned) |  | 0.66 |  |  |  | 61 |  |  | 13 |  |  |
| CC[C@@]1(O)C[C@H]2[C@H]3[C@H](c4ccc(F)cc4)[C@@H](O[C@H](C)c4cc(C(F)(F)F)cc(C(F)(F)F)c4)CN3C(=O)[C@H]2C1 |  | 0.21 |  |  |  | 31 |  |  | 2.3 |  |  |
